Assay: Toxicity liver stage against HepG2, at 10uM
Assay type: cell-based
Set-up: test concentration 10 uM, cell line HepG2-A16-CD81EGFP
Settings: human, HepG2-A16-CD81EGFP cells; read-out: INHIBITION
Procedure, shortened: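 Uninfected HepG2-A16-CD81EGFP cells, 3 × 10^3 per well, 1536-well, plated on prespotted compound at 10 μM final, parasite-free screening media added to match infected plates; puromycin 10 μM positive, DMSO 0.5% negative; run in parallel with 48 h PbLuc assay at 37 °C, 5% CO2; viability by CellTiter-Glo luminescence, normalized to controls.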
`Cc1cc(NCCc2nc(C)c[nH]2)nc(-c2ccccc2O)n1` gave a cytotoxicity at 10 µM of 1.5%.
`Cc1nccc(N[C@H]2CN(C(=O)CN3CCOCC3)C[C@@H]2C(C)C)n1` gave a cytotoxicity at 10 µM of -7.92%.
Compound `O=C(CCCn1cncn1)N1CCCC1c1nc(-c2ccccc2)no1` (stereo unspecified) has a cytotoxicity at 10 µM of 0.997%.
`COc1cccn(CC(=O)N(C)CCSC)c1=O` gave a cytotoxicity at 10 µM of 5.03%.
`COc1cccc2c1OCC(C(=O)NCCc1nnc(N)s1)C2` (stereo unspecified) showed a cytotoxicity at 10 µM of -33.4%.
`CN(C)CC(=O)NC1CC(C)(C)Cc2nc(C(C)(C)C)ncc21` (stereo unspecified) showed a cytotoxicity at 10 µM of -13.4%.
`O=C(CCN1CCCO1)N1CC[C@@H](CNC(=O)N2CCCC2)[C@H](O)C1` gave a cytotoxicity at 10 µM of 0.275%.
In the case of `COc1nc2c(cc1C(=O)NCc1nc(CSC)no1)CCC2`, the cytotoxicity at 10 µM is reported as -11.7%.
`COc1ccc(CN2CC(=O)N(c3ccc(C)cc3)CC2C)cc1O` (stereo unspecified) showed a cytotoxicity at 10 µM of 4.84%.
`Cn1nccc1NC(=O)Cn1ccc(-c2ccc3c(c2)OCO3)n1` gave a cytotoxicity at 10 µM of -6.74%.
With `CNc1ccnc(N2CCCC(C(=O)c3ccccn3)C2)n1` (stereo unspecified) the cytotoxicity at 10 µM was -12.1%.
For `Cc1sc2nc(CCN)nc(N(C)CCCC3CCCO3)c2c1C` (stereo unspecified), the cytotoxicity at 10 µM was -6.01%.
Compound `CCc1ncc(C(=O)NCCN(C)S(C)(=O)=O)cn1` has a cytotoxicity at 10 µM of 4.03%.
Compound `CCCn1ccnc1CNC(=O)C1COc2cc(OC)ccc2C1` (stereo unspecified) has a cytotoxicity at 10 µM of 1.61%.
`FC(F)(F)CCc1ccnc(NC2CCOC2)n1` (stereo unspecified) gave a cytotoxicity at 10 µM of 16.4%.
With `CC(C)c1nc(Cn2cncn2)n(-c2ccccn2)n1` the cytotoxicity at 10 µM was -1.03%.
`CN(Cc1nccn1C)C1CCCN(CCCc2ccccc2)C1` (stereo unspecified) gave a cytotoxicity at 10 µM of 1.17%.
For `COc1cc(C)cc(C(C(=O)O)N(C)Cc2ccncc2C)c1OC` (stereo unspecified), the cytotoxicity at 10 µM was 0.231%.
With `CN1CCCN(C(=O)c2csc3nc(-c4ccc(Cl)cc4)cn23)CC1` the cytotoxicity at 10 µM was 2.14%.
`COc1cccc(OCC2CCCN(C(=O)c3cnc(C)nc3O)C2)c1` (stereo unspecified) showed a cytotoxicity at 10 µM of -15.8%.
In the case of `CCCc1n[nH]cc1C(=O)N1CCC(c2nccn2CCOC)CC1`, the cytotoxicity at 10 µM is reported as -15.3%.
Work on `Cc1cc(CN2CCC(CNC(=O)c3nccc4ccccc34)C2)[nH]n1` (stereo unspecified) yielded a cytotoxicity at 10 µM of 14.1%.
`CCCc1c(C(=O)NC2CCCC2)nnn1-c1ccc(OC)cc1` showed a cytotoxicity at 10 µM of 5.65%.
With `CCc1noc(CN2CCN(C(=O)c3ccccc3F)CC2)n1` the cytotoxicity at 10 µM was -23.2%.
`Cc1nn(-c2ccccc2)cc1C(=O)N1CCCC1c1cnn(C)c1` (stereo unspecified) showed a cytotoxicity at 10 µM of -1.86%.
`Cc1nn(CC(C)C)c(N(C)C)c1CNCc1ccnn1C` showed a cytotoxicity at 10 µM of -22.3%.
Work on `Cc1cnn(CCNCc2csc(-c3ccc(C(N)=O)cc3)n2)c1` yielded a cytotoxicity at 10 µM of -7.75%.
`O=C(Cc1noc2ccccc12)N1CCC(Nc2cccnn2)CC1` showed a cytotoxicity at 10 µM of -7.85%.
Compound `Cc1nccn1C1CCCN(C(=O)c2cccc(-n3cccc3)c2)C1` (stereo unspecified) has a cytotoxicity at 10 µM of -23%.
`COc1c(CNCc2ccc(CS(C)(=O)=O)cc2)c(C)nn1C` showed a cytotoxicity at 10 µM of -4.47%.
For `O=C(CSCc1ccncc1)NCc1csc(Br)c1`, the cytotoxicity at 10 µM was -6.57%.
Work on `Cc1cnn(CC2CCCN2C(=O)c2nccnc2N)c1` (stereo unspecified) yielded a cytotoxicity at 10 µM of -27.6%.
In the case of `COc1ccccc1CC1CCCN(CCC(N)=O)C1` (stereo unspecified), the cytotoxicity at 10 µM is reported as -5.06%.
With `CN(Cc1ncc(-c2ccccc2)o1)C1CCCN(c2cccnn2)C1` (stereo unspecified) the cytotoxicity at 10 µM was -29.1%.
`CCc1c(C(=O)N2CCN(c3ncccn3)CC2)cnn1C(C)(C)C` showed a cytotoxicity at 10 µM of -1.91%.
`CN(CC(=O)N1CCC(Oc2ccccc2)CC1)c1cnccn1` showed a cytotoxicity at 10 µM of 2.12%.
For `Cc1ncc2c(n1)CN(Cc1nnc(Cc3ccccc3)o1)CC2`, the cytotoxicity at 10 µM was 1.13%.
In the case of `Cc1ccc(-c2noc(CN3CCOC(Cn4cncn4)C3)n2)cc1` (stereo unspecified), the cytotoxicity at 10 µM is reported as -4.15%.
With `c1sc(C2CCCC2)nc1CN1CCn2c(nnc2C2CC2)C1` the cytotoxicity at 10 µM was -1.62%.
Work on `Cc1ccc(NC2CCN(C(=O)CC3CCCO3)CC2)nn1` (stereo unspecified) yielded a cytotoxicity at 10 µM of -10.5%.
Compound `O=C(CN1CCC(c2cccc(F)c2)C1)NCc1ccco1` (stereo unspecified) has a cytotoxicity at 10 µM of -7.88%.
Compound `O=C(CN1CCCCC1Cn1cncn1)NCCc1ccc(F)cc1` (stereo unspecified) has a cytotoxicity at 10 µM of -1.65%.
Compound `OC(CN1CCC(c2ccn[nH]2)CC1)c1cccc(F)c1` (stereo unspecified) has a cytotoxicity at 10 µM of -7.64%.
In the case of `CCc1nccn1C1CCCN(C(=O)c2cc3nc(C)ccc3o2)C1` (stereo unspecified), the cytotoxicity at 10 µM is reported as -15.5%.
For `CC(C)Cc1cc(C(=O)N2CCCC(n3cncn3)C2)[nH]n1` (stereo unspecified), the cytotoxicity at 10 µM was -3.9%.
`O[C@@H]1CN(Cc2cccc(F)c2)CC[C@H]1NCc1ccccn1` showed a cytotoxicity at 10 µM of -1.6%.
In the case of `OC1(c2ccc(F)cc2)CCN(Cc2ccccc2N2CCCC2)CC1`, the cytotoxicity at 10 µM is reported as 20.5%.
Work on `CNC(=O)CN1CCOCC2(CCCN(CCc3ccccc3)C2)C1` (stereo unspecified) yielded a cytotoxicity at 10 µM of 0.0221%.
Compound `C1CC(CN2CCc3c(nnn3CC3CC3)C2COCC2CC2)C1` (stereo unspecified) has a cytotoxicity at 10 µM of 7.61%.
Compound `Cc1cccc(COC[C@@H]2CC[C@H]3[C@H](CCN3Cc3ccco3)O2)n1` has a cytotoxicity at 10 µM of -9.81%.
Compound `CN1CC[C@]2(CN(CC3CCOCC3)C[C@H]2c2ccccc2)C1=O` has a cytotoxicity at 10 µM of -1.18%.
`COc1c(CNCc2cccc(Cn3ccnc3C)c2)c(C)nn1C` gave a cytotoxicity at 10 µM of 23.8%.
In the case of `O=C(NCC1COCc2c(-c3cccnc3)nnn2C1)c1cccs1` (stereo unspecified), the cytotoxicity at 10 µM is reported as 2.93%.
For `Fc1cnc(N2CCCC3(CCN(Cc4ccsc4)C3)C2)nc1` (stereo unspecified), the cytotoxicity at 10 µM was -2.83%.
Work on `COc1ccc(-n2cc3nc(N)[nH]cc-3c2=O)cc1Cl` yielded a cytotoxicity at 10 µM of 17.7%.
`O=C(CN1C[C@@H]2CC[C@H]1CN(Cc1ccccn1)C2)Nc1ccccc1` gave a cytotoxicity at 10 µM of -5.92%.
